Source: ChEMBL document CHEMBL3120154, “2-[N-Alkyl(R-phenyl)-aminomethyl]-3-phenyl-7-trifluoromethylquinoxalines as anticancer agents inhibitors of folate enzymes” (Eur J Med Chem, 2014)

How the values were obtained:
Assay type in all cases: functional
SK-MEL-5 = test: Cytotoxicity against human SK-MEL-5 cells at 10^-6 M after 48 hrs by SRB assay; conditions: SK-MEL-5, 48 h, read-out: GI
How it was run: (§1)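 Second-stage screen in the 60-cell-line human tumor panel at NCI, over a 5-log range (100, 10, 1, 0.1, 0.01 micromolar). Cells were exposed to drug for 48 h and growth was estimated with a sulforhodamine B protein stain. The value is percent growth inhibition at each concentration.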

RXF 393 [1] = test: Cytotoxicity against human RXF393 cells at 10^-5 M after 48 hrs by SRB assay; conditions: RXF 393, 48 h, read-out: GI; how it was run: as §1
MDA-MB-231 [2] = test: Cytotoxicity against human MDA-MB-231 cells at 10^-6 M after 48 hrs by SRB assay; conditions: MDA-MB-231, 48 h, read-out: GI
How it was run: (§2)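 Run in the NCI 60-cell-line screen after a three-line prescreen. Cells got a 48 h drug exposure; viability/growth was estimated with the sulforhodamine B protein assay. Growth inhibition (I%) was recorded at 100, 10, 1, 0.1 and 0.01 micromolar. Percent growth is relative to untreated control cells, and negative values indicate cell kill.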

MCF7 = test: Cytotoxicity against human MCF7 cells at 10^-6 M after 48 hrs by SRB assay; conditions: MCF7, 48 h, read-out: GI; how it was run: as §2
NCI-H226 = test: Cytotoxicity against human NCI-H226 cells at 10^-5 M after 48 hrs by SRB assay; conditions: NCI-H226, 48 h, read-out: GI; how it was run: as §2
NCI-H522 = test: Cytotoxicity against human NCI-H522 cells at 10^-5 M after 48 hrs by SRB assay; conditions: NCI-H522, 48 h, read-out: GI; how it was run: as §2
ACHN = test: Cytotoxicity against human ACHN cells at 10^-5 M after 48 hrs by SRB assay; conditions: read-out: GI
How it was run: (§3)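 Run by NCI on its 60-line human tumor cell panel, after a three-cell-line prescreen. Cells were exposed to drug for 48 h over a 5-log range: 100, 10, 1, 0.1 and 0.01 micromolar. Growth was estimated by sulforhodamine B (SRB) protein staining. Percent growth inhibition (I%) was recorded at each concentration relative to untreated control cells.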

DU-145 = test: Cytotoxicity against human DU145 cells at 10^-5 M after 48 hrs by SRB assay; conditions: DU-145, 48 h, read-out: GI; how it was run: as §3
SF-268 = test: Cytotoxicity against human SF268 cells at 10^-6 M after 48 hrs by SRB assay; conditions: SF-268, 48 h, read-out: GI; how it was run: as §1
HCT-116 = test: Cytotoxicity against human HCT116 cells at 10^-6 M after 48 hrs by SRB assay; conditions: HCT-116, 48 h, read-out: GI; how it was run: as §3
MDA-MB-231 [3] = test: Cytotoxicity against human MDA-MB-231 cells at 10^-5 M after 48 hrs by SRB assay; conditions: MDA-MB-231, 48 h, read-out: GI; how it was run: as §2
[4] = Cytotoxicity against human Hs578T cells at 10^-5 M after 48 hrs by SRB assay; conditions: Hs-578T, read-out: GI; how it was run: as §3
HL-60(TB) [5] = test: Cytotoxicity against human HL-60(TB) cells at 10^-5 M after 48 hrs by SRB assay; conditions: HL-60, 48 h, read-out: GI
How it was run: (§4)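 NCI 60-human-tumour-cell-line screen run over a 5-log dose range (100, 10, 1, 0.1 and 0.01 µM). Cells were exposed to drug for 48 h. Growth was estimated by sulforhodamine B protein staining. Values are percent growth inhibition at each concentration, relative to untreated control cells.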

HOP-92 = test: Cytotoxicity against human HOP92 cells at 10^-5 M after 48 hrs by SRB assay; conditions: HOP-92, 48 h, read-out: GI; how it was run: as §3
SF-539 = test: Cytotoxicity against human SF539 cells at 10^-5 M after 48 hrs by SRB assay; conditions: SF-539, 48 h, read-out: GI; how it was run: as §1
SK-OV-3 [6] = test: Cytotoxicity against human SKOV3 cells at 10^-6 M after 48 hrs by SRB assay; conditions: SK-OV-3, 48 h, read-out: GI; how it was run: as §1
NCI-H23 [7] = test: Cytotoxicity against human NCI-H23 cells at 10^-6 M after 48 hrs by SRB assay; conditions: NCI-H23, 48 h, read-out: GI; how it was run: as §2
SNB-75 [8] = test: Cytotoxicity against human SNB75 cells at 10^-5 M after 48 hrs by SRB assay; conditions: SNB-75, 48 h, read-out: GI
A549 [9] = test: Cytotoxicity against human A549 cells at 10^-5 M after 48 hrs by SRB assay; conditions: A549, 48 h, read-out: GI; how it was run: as §3
SNB-75 [10] = test: Cytotoxicity against human SNB75 cells at 10^-6 M after 48 hrs by SRB assay; conditions: SNB-75, 48 h, read-out: GI
HOP-62 = test: Cytotoxicity against human HOP62 cells at 10^-6 M after 48 hrs by SRB assay; conditions: HOP-62, 48 h, read-out: GI; how it was run: as §3
CCRF-CEM = test: Cytotoxicity against human CCRF-CEM cells at 10^-6 M after 48 hrs by SRB assay; conditions: read-out: GI; how it was run: as §3
NCI-H23 [11] = test: Cytotoxicity against human NCI-H23 cells at 10^-5 M after 48 hrs by SRB assay; conditions: NCI-H23, 48 h, read-out: GI; how it was run: as §2
NCI-H460 = test: Cytotoxicity against human NCI-H460 cells at 10^-5 M after 48 hrs by SRB assay; conditions: NCI-H460, 48 h, read-out: GI; how it was run: as §2
A549 [12] = test: Cytotoxicity against human A549 cells at 10^-6 M after 48 hrs by SRB assay; conditions: A549, 48 h, read-out: GI; how it was run: as §3
SW-620 = test: Cytotoxicity against human SW620 cells at 10^-6 M after 48 hrs by SRB assay; conditions: SW-620, 48 h, read-out: GI
SK-MEL-2 = test: Cytotoxicity against human SK-MEL-2 cells at 10^-6 M after 48 hrs by SRB assay; conditions: SK-MEL-2, 48 h, read-out: GI; how it was run: as §1
MDA-MB-435 [13] = test: Cytotoxicity against human MDA-MB-435 cells at 10^-6 M after 48 hrs by SRB assay; conditions: MDA-MB-435, 48 h, read-out: GI; how it was run: as §2
LOX IMVI [14] = test: Cytotoxicity against human LOXIMVI cells at 10^-6 M after 48 hrs by SRB assay; conditions: read-out: GI; how it was run: as §2
[15] = Cytotoxicity against human UACC257 cells at 10^-5 M after 48 hrs by SRB assay; conditions: UACC-257, 48 h, read-out: GI
SF-295 = test: Cytotoxicity against human SF295 cells at 10^-6 M after 48 hrs by SRB assay; conditions: SF-295, 48 h, read-out: GI; how it was run: as §1
RXF 393 [16] = test: Cytotoxicity against human RXF393 cells at 10^-6 M after 48 hrs by SRB assay; conditions: RXF 393, 48 h, read-out: GI; how it was run: as §1
LOX IMVI [17] = test: Cytotoxicity against human LOXIMVI cells at 10^-5 M after 48 hrs by SRB assay; conditions: read-out: GI; how it was run: as §2
SK-OV-3 [18] = test: Cytotoxicity against human SKOV3 cells at 10^-5 M after 48 hrs by SRB assay; conditions: SK-OV-3, 48 h, read-out: GI; how it was run: as §1
HL-60(TB) [19] = test: Cytotoxicity against human HL-60(TB) cells at 10^-6 M after 48 hrs by SRB assay; conditions: HL-60, 48 h, read-out: GI; how it was run: as §4
MDA-MB-435 [20] = test: Cytotoxicity against human MDA-MB-435 cells at 10^-5 M after 48 hrs by SRB assay; conditions: MDA-MB-435, 48 h, read-out: GI; how it was run: as §2

Structure (SMILES): CCN(Cc1nc2cc(C(F)(F)F)ccc2nc1-c1ccccc1)c1ccc(OC)c(OC)c1
- inhibition of growth at 1 µM (SK-MEL-5): < 40%
- inhibition of growth at 10 µM (RXF 393 [1]): 102%
- inhibition of growth at 1 µM (MDA-MB-231 [2]): < 40%
- inhibition of growth at 1 µM (MCF7): < 40%
- inhibition of growth at 10 µM (NCI-H226): 32%
- inhibition of growth at 10 µM (NCI-H522): 28%
- inhibition of growth at 10 µM (ACHN): 25%
- inhibition of growth at 10 µM (DU-145): 26%
- inhibition of growth at 1 µM (SF-268): < 40%
- inhibition of growth at 1 µM (HCT-116): 12%
- inhibition of growth at 10 µM (MDA-MB-231 [3]): 36%
- inhibition of growth at 10 µM [4]: 43%
- inhibition of growth at 10 µM (HL-60(TB) [5]): 83%
- inhibition of growth at 10 µM (HOP-92): 21%
- inhibition of growth at 10 µM (SF-539): 18%
- inhibition of growth at 1 µM (SK-OV-3 [6]): < 40%
- inhibition of growth at 1 µM (NCI-H23 [7]): 14%
- inhibition of growth at 10 µM (SNB-75 [8]): < 40%
- inhibition of growth at 10 µM (A549 [9]): 79%
- inhibition of growth at 1 µM (SNB-75 [10]): < 40%
- inhibition of growth at 1 µM (HOP-62): < 40%
- inhibition of growth at 1 µM (CCRF-CEM): < 40%
- inhibition of growth at 10 µM (NCI-H23 [11]): 34%
- inhibition of growth at 10 µM (NCI-H460): 25%
- inhibition of growth at 1 µM (A549 [12]): 56%
- inhibition of growth at 1 µM (SW-620): < 40%
- inhibition of growth at 1 µM (SK-MEL-2): < 40%
- inhibition of growth at 1 µM (MDA-MB-435 [13]): < 40%
- inhibition of growth at 1 µM (LOX IMVI [14]): < 40%
- inhibition of growth at 10 µM [15]: 146%
- inhibition of growth at 1 µM (SF-295): < 40%
- inhibition of growth at 1 µM (RXF 393 [16]): 57%
- inhibition of growth at 10 µM (LOX IMVI [17]): 23%
- inhibition of growth at 10 µM (SK-OV-3 [18]): < 40%
- inhibition of growth at 1 µM (HL-60(TB) [19]): < 40%
- inhibition of growth at 10 µM (MDA-MB-435 [20]): 14%

Structure (SMILES): C#CCN(Cc1nc2cc(C(F)(F)F)ccc2nc1-c1ccccc1)c1ccc(C)cc1
- inhibition of growth at 1 µM (SK-MEL-5): < 40%
- inhibition of growth at 10 µM (RXF 393 [1]): 70%
- inhibition of growth at 1 µM (MDA-MB-231 [2]): < 40%
- inhibition of growth at 1 µM (MCF7): 64%
- inhibition of growth at 10 µM (NCI-H226): 91%
- inhibition of growth at 10 µM (NCI-H522): 76%
- inhibition of growth at 10 µM (ACHN): 95%
- inhibition of growth at 10 µM (DU-145): < 40%
- inhibition of growth at 1 µM (SF-268): < 40%
- inhibition of growth at 1 µM (HCT-116): 66%
- inhibition of growth at 10 µM (MDA-MB-231 [3]): 64%
- inhibition of growth at 10 µM [4]: 88%
- inhibition of growth at 10 µM (HL-60(TB) [5]): 85%
- inhibition of growth at 10 µM (HOP-92): < 40%
- inhibition of growth at 10 µM (SF-539): 49%
- inhibition of growth at 1 µM (SK-OV-3 [6]): < 40%
- inhibition of growth at 1 µM (NCI-H23 [7]): < 40%
- inhibition of growth at 10 µM (SNB-75 [8]): 118%
- inhibition of growth at 10 µM (A549 [9]): 55%
- inhibition of growth at 1 µM (SNB-75 [10]): < 40%
- inhibition of growth at 1 µM (HOP-62): 56%
- inhibition of growth at 1 µM (CCRF-CEM): < 40%
- inhibition of growth at 10 µM (NCI-H23 [11]): 92%
- inhibition of growth at 10 µM (NCI-H460): 75%
- inhibition of growth at 1 µM (A549 [12]): 45%
- inhibition of growth at 1 µM (SW-620): < 40%
- inhibition of growth at 1 µM (SK-MEL-2): 41%
- inhibition of growth at 1 µM (MDA-MB-435 [13]): 104%
- inhibition of growth at 1 µM (LOX IMVI [14]): < 40%
- inhibition of growth at 10 µM [15]: < 40%
- inhibition of growth at 1 µM (SF-295): 56%
- inhibition of growth at 1 µM (RXF 393 [16]): < 40%
- inhibition of growth at 10 µM (LOX IMVI [17]): 54%
- inhibition of growth at 10 µM (SK-OV-3 [18]): 112%
- inhibition of growth at 1 µM (HL-60(TB) [19]): 66%
- inhibition of growth at 10 µM (MDA-MB-435 [20]): 147%
